Reference: ChEMBL document CHEMBL1125311, “Inhibition of human leukocyte elastase. 4. Selection of a substituted cephalosporin (L-658,758) as a topical aerosol” (J Med Chem, 1992)

Assays:
Cricetinae gen. sp. [1] = assay: Compound was evaluated in vivo for inhibition of HLE-induced hemorrhage in hamster lung at 10 ug 30 min after administration prior to HLE; assay type: functional, Cricetulus griseus
In short: (§1)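 Hamster, intratracheal dosing of compound (per animal) 30 min before IT instillation of 50 μg HLE (50 units in Experimental); hemorrhage read 3 h later: lungs lavaged with saline, hemoglobin in lavage measured at 414 nm. Percent inhibition from drug-treated vs vehicle-treated hemorrhage; three animals per dose and time. Titration at 100, 30, 10, 3 μg/animal gives ED50.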

Cricetinae gen. sp. [2] = assay: Compound was evaluated in vivo for inhibition of HLE-induced hemorrhage in hamster lung at 200 microg 3h after administration prior to HLE; assay type: functional, Cricetulus griseus
In short: (§2)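 Hamster duration protocol: 200 μg/animal given intratracheally 60, 120, 180 or 240 min before IT HLE instillation; hemorrhage scored after 3 h as hemoglobin (414 nm) in saline lung lavage, relative to vehicle-treated animals; three animals per point. T50 taken as time at which 50% inhibition is still obtained.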

Cricetinae gen. sp. [3] = assay: Compound was evaluated in vivo for inhibition of HLE-induced hemorrhage in hamster lung at 200 microg 4 hr after administration prior to HLE; assay type: functional, Cricetulus griseus; in short: as §2
[4] = target: T1, Neutrophil elastase (Homo sapiens) (UniProt P08246)
T1 sequence (whole entry): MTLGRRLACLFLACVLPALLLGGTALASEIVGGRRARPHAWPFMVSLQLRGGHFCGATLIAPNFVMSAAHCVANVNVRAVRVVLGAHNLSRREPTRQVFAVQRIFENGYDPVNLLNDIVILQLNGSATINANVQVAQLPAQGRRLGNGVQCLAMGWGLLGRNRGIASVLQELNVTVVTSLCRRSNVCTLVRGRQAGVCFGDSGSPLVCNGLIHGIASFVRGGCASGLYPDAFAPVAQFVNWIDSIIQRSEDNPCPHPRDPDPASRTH

Rattus norvegicus [5] = species on record: Rattus norvegicus; assay: Inhibitory activity against Human Leukocyte Elastase by Lung Hemorrhage assay (at 250 ug/animal)
[6] = Half-life value of the compound.; assay type: ADME
In short: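 Chemical stability: compound dissolved at 1 mg/mL in 0.5 M MOPS, pH 8.0, held at 25 °C in capped vial; aliquots quenched in 2% aqueous TFA and analysed by reverse-phase HPLC over one to two half-lives. Peak areas fit to first-order decay F(t)=A/2^(t/t1/2) to give t1/2.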

Cricetinae gen. sp. [7] = assay: Compound was evaluated in vivo for inhibition of HLE-induced hemorrhage in hamster lung at 200 microg 1 hr after administration prior to HLE; assay type: functional, Cricetulus griseus; in short: as §2
Cricetinae gen. sp. [8] = assay: Inhibitory activity against Human Leukocyte Elastase by Lung Hemorrhage assay (Effective dose at 15 microg); assay type: functional, Cricetulus griseus
Cricetinae gen. sp. [9] = assay: Compound was evaluated in vivo for inhibition of HLE-induced hemorrhage in hamster lung at 30 ug 30 min after administration prior to HLE; assay type: functional, Cricetulus griseus; in short: as §1
Cricetinae gen. sp. [10] = assay: Compound was evaluated in vivo for inhibition of HLE-induced hemorrhage in hamster lung at 100 microg 30 min after administration prior to HLE; assay type: functional, Cricetulus griseus; in short: as §1
Cricetinae gen. sp. [11] = assay: Inhibitory activity against Human Leukocyte Elastase by Lung Hemorrhage assay; assay type: functional, Cricetulus griseus
Cricetinae gen. sp. [12] = assay: Inhibitory activity against Human Leukocyte Elastase by Lung Hemorrhage assay ( at 30 min); assay type: functional, Cricetulus griseus; in short: as §1
Cricetinae gen. sp. [13] = assay: Inhibitory activity against Human Leukocyte Elastase by Lung Hemorrhage assay (at 200 ug/animal); assay type: functional, Cricetulus griseus; in short: as §2
Cricetinae gen. sp. [14] = assay: Compound was evaluated in vivo for inhibition of HLE-induced hemorrhage in hamster lung at 200 microg 2 hr after administration prior to HLE; assay type: functional, Cricetulus griseus; in short: as §2
Cricetinae gen. sp. [15] = assay: Compound was evaluated in vivo for inhibition of HLE-induced hemorrhage in hamster lung at 100 microg, 30 min after administration prior to HLE; assay type: functional, Cricetulus griseus; in short: as §1
Cricetinae gen. sp. [16] = assay: Compound was evaluated in vivo for inhibition of HLE-induced hemorrhage in hamster lung at 200 microg, 4 hr after administration prior to HLE; assay type: functional, Cricetulus griseus; in short: as §2
Cricetinae gen. sp. [17] = assay: Compound was evaluated in vivo for lung hemorrhage inhibitory activity at 200 microg, 1 hr after administration prior to HLE; assay type: functional, Cricetulus griseus; in short: as §2
Cricetinae gen. sp. [18] = assay: Compound was evaluated in vivo for inhibition of HLE-induced hemorrhage in hamster lung at 10microg, 30 min after administration prior to HLE; assay type: functional, Cricetulus griseus; in short: as §1
Cricetinae gen. sp. [19] = assay: Compound was evaluated in vivo for inhibition of HLE-induced hemorrhage in hamster lung at 200 microg, 2 hr after administration prior to HLE; assay type: functional, Cricetulus griseus; in short: as §2
Cricetinae gen. sp. [20] = assay: Compound was evaluated in vivo for inhibition of HLE-induced hemorrhage in hamster lung at 30microg, 30 min after administration prior to HLE; assay type: functional, Cricetulus griseus; in short: as §1
Cricetinae gen. sp. [21] = assay: Compound was evaluated in vivo for inhibition of HLE-induced hemorrhage in hamster lung at 200 microg, 3h after administration prior to HLE; assay type: functional, Cricetulus griseus; in short: as §2
[22] = target: Prothrombin (Homo sapiens) (UniProt P00734); assay: Inhibitory activity against Thrombin at 10 min (48 mM conc)
In short: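 Human thrombin was assayed colorimetrically with 0.2 mM Tosyl-Gly-Pro-Arg-p-nitroanilide as substrate. Percent inhibition was read at 10 min.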

Rattus norvegicus [23] = species on record: Rattus norvegicus; assay: Inhibition of lung hemorrhage caused by elastase in an acute reverse passive Arthus reaction in rat at 250 ug/animal (ED50=55 ug); assay type: functional
Cricetinae gen. sp. [24] = assay: Inhibition of lung hemorrhage at 200 ug/animal; assay type: functional, Cricetulus griseus; in short: as §2
[25] = Partion ratio of the compound; assay type: ADME
Cricetinae gen. sp. [26] = assay: Compound was evaluated in vivo for inhibition of HLE-induced hemorrhage in hamster lung at 10 microg 30 min after administration prior to HLE; assay type: functional, Cricetulus griseus; in short: as §1
Papain (Carica papaya) = target: T2, Papain (Carica papaya) (UniProt P00784); assay: Inhibitory activity against Papain at 10 min (48 mM conc)
T2 sequence (whole entry): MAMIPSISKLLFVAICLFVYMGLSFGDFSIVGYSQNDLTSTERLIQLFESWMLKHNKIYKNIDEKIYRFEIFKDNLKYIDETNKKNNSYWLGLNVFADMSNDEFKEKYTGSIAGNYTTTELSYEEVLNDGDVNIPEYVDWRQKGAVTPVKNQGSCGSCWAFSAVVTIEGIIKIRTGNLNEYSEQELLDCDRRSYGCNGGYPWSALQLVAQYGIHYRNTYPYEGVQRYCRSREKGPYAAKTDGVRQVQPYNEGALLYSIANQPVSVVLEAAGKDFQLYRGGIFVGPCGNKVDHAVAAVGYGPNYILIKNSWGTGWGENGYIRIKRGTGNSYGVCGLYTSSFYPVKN
In short: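 Papain activity was read at 410 nm as p-nitroanilide release from benzoyl-Arg-p-nitroanilide, in pH 7.5 TES with 0.001 M EDTA, 0.005 M Cys and 10% DMSO. Percent inhibition was taken at 10 min.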

[27] = target: T3, Cathepsin G (Homo sapiens) (UniProt P08311); assay: Inhibitory activity against Cathepsin G at 10 min (48 mM conc)using t-Boc-Tyr-ONp as substrate
T3 sequence (whole entry): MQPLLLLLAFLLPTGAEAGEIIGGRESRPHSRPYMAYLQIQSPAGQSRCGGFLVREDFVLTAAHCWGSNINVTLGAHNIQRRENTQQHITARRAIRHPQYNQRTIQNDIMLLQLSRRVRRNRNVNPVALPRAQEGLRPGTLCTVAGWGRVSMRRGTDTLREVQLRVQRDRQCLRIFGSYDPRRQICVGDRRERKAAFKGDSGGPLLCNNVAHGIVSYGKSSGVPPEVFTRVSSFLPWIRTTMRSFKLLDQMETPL

Homo sapiens [28] = species on record: Homo sapiens; assay: Inhibitory activity against Clotting cascade at 10 min (240 nM conc); assay type: functional
In short: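 Whole clotting cascade tested with compound at 240 nM; percent inhibition at 10 min.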

[29] = target: Plasminogen (Homo sapiens) (UniProt P00747); assay: Inhibitory activity against Plasmin at 10 min (48 mM conc) using 0.2 mM Tosyl-Gly-Pro-Arg-p-nitroanilide as substrate
In short: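 Human plasmin run under the same conditions as the HLE assay, with 0.2 mM Tosyl-Gly-Pro-Arg-p-nitroanilide as substrate. Inhibitor at 48 mM (so in the source). Percent inhibition read at 10 min.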

[30] = target: T4, Thermolysin (Bacillus thermoproteolyticus) (UniProt P00800); assay: Inhibitory activity against Thermolysin at 10 min (48 mM conc)
T4 sequence (whole entry): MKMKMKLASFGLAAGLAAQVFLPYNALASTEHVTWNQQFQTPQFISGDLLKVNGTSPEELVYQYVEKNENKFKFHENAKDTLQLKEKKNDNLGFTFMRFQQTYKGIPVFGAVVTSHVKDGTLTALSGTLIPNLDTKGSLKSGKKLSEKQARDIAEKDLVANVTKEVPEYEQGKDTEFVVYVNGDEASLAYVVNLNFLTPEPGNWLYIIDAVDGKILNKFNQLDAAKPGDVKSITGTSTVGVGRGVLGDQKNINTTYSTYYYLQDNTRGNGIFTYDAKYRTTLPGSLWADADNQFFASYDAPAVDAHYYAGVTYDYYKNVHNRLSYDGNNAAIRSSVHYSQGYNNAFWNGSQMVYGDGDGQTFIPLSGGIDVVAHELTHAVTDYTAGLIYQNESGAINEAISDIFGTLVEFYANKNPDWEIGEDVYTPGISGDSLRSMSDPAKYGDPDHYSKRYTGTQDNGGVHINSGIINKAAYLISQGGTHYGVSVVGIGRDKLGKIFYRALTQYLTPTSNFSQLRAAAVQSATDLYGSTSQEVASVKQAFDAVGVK
In short: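 Thermolysin cleaved 0.2 mM Suc-Ala-Ala-Phe-AMC in pH 7.5 TES with excess leucine aminopeptidase. Released 7-amino-4-methylcoumarin was read by fluorescence (ex 383, em 455). Percent inhibition was taken at 10 min.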

Cricetinae gen. sp. [31] = assay: Compound was evaluated in vivo for inhibition of HLE-induced hemorrhage in hamster lung at 30 microg 30 min after administration prior to HLE; assay type: functional, Cricetulus griseus; in short: as §1
[32] = Inhibition of elastin solubilization; assay type: functional
Pepsin A (Homo sapiens) = Pepsin A (Homo sapiens) (UniProt P0DJD9); assay: Inhibitory activity against Pepsin at 48 mM for 10 min
In short: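 Pepsin activity was tracked at 310 nm as hydrolysis of 1 mM Phe-Gly-His-p-NO2-Phe-Phe-Ala-OMe in 0.04 M formate buffer at pH 4.0. Percent inhibition was read at 10 min.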

Neutrophil elastase = target: T5, Neutrophil elastase (Homo sapiens, UniProt P08246); assay: Inhibitory activity against HLE at 10 min (48 mM conc)
T5 sequence (P08246 whole entry): T1 sequence (whole entry)

Homo sapiens [33] = species on record: Homo sapiens; assay: Inhibitory activity against Complement cascade at 10 min (120 mM conc); assay type: functional

Pepsin A (Homo sapiens), sequence (P0DJD9 63-388 limits assumed): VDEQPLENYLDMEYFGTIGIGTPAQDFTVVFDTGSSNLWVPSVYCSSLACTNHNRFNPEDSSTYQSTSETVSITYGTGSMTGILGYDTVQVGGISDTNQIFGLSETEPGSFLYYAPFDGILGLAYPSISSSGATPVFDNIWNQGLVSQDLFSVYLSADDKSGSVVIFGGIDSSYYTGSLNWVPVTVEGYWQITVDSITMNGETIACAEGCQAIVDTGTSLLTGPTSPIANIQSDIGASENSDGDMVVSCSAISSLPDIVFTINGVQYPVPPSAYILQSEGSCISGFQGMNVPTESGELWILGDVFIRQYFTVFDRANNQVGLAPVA
Plasminogen (Homo sapiens), sequence (P00747 97-580 limits assumed): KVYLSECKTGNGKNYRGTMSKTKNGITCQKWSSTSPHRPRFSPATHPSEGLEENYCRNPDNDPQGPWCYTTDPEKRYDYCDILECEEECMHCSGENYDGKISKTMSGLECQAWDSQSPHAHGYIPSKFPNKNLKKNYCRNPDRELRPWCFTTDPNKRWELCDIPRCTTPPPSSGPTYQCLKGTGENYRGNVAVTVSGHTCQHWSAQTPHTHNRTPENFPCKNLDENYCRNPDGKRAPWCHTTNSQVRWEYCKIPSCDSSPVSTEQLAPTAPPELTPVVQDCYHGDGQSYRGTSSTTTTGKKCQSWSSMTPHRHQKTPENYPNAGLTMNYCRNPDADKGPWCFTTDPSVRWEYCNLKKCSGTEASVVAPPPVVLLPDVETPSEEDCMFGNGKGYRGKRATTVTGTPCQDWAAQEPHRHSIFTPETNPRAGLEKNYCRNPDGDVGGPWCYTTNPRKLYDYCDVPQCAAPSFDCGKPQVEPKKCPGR
Plasminogen (Homo sapiens), sequence (P00747 581-810 limits assumed): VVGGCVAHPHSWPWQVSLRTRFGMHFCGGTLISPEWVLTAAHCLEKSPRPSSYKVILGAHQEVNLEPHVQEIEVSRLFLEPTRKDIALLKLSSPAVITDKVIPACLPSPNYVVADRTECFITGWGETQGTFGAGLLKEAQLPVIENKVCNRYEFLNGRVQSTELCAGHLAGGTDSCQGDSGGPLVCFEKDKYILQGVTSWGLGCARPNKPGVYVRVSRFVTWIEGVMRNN

Compound: CO[C@H]1C(=O)N2C(C(=O)N(C)CC(=O)O)=C(CSc3nc(=O)c(=O)[nH]n3C)CS(=O)(=O)[C@H]12
- Inhibition (Cricetinae gen. sp. [1]): 56%
- Inhibition (Cricetinae gen. sp. [2]): 64%
- Inhibition (Cricetinae gen. sp. [3]): 37%
- k obs / 1 [4]: 6200 M⁻¹ s⁻¹
- Inhibition (Rattus norvegicus [5]): 82%
- half-life [6]: 22 h
- Inhibition (Cricetinae gen. sp. [7]): 94%
- ED50 (Cricetinae gen. sp. [8]): 400 µg
- Inhibition (Cricetinae gen. sp. [9]): 94%
- Inhibition (Cricetinae gen. sp. [10]): 98%
- Inhibition (Cricetinae gen. sp. [11]): 86%
- ED50 (Cricetinae gen. sp. [12]): 10 µg
- T50 (Cricetinae gen. sp. [13]): 180 min
- Inhibition (Cricetinae gen. sp. [14]): 90%

Compound: CO[C@H]1C(=O)N2C(C(=O)N3CC(O)CC3C(=O)O)=C(COC(C)=O)CS(=O)(=O)[C@H]12 (stereo partly specified)
- Inhibition (Cricetinae gen. sp. [15]): 98%
- Inhibition (Cricetinae gen. sp. [16]): 17%
- k obs / 1 [4]: 900 M⁻¹ s⁻¹
- Inhibition (Cricetinae gen. sp. [17]): 86%
- Inhibition (Cricetinae gen. sp. [18]): 78%
- Inhibition (Cricetinae gen. sp. [19]): 81%
- Inhibition (Cricetinae gen. sp. [20]): 95%
- Inhibition (Cricetinae gen. sp. [21]): 4%

Compound: CO[C@H]1C(=O)N2C(C(=O)N3CCC[C@H]3C(=O)O)=C(COC(C)=O)CS(=O)(=O)[C@H]12
- inhibition [22]: 0%
- Inhibition (Rattus norvegicus [23]): 87%
- Inhibition (Cricetinae gen. sp. [2]): 78%
- T50 (Cricetinae gen. sp. [24]): 185 min
- Inhibition (Cricetinae gen. sp. [3]): 32%
- Partition ratio [25]: 2
- Inhibition (Cricetinae gen. sp. [26]): 77%
- inhibition (Papain (Carica papaya)): 0%
- k obs / 1 [4]: 3800 M⁻¹ s⁻¹
- inhibition [27]: 18%
- Inhibition (Homo sapiens [28]): -8%
- half-life [6]: 21 h
- inhibition [29]: 14%
- inhibition [30]: 0%
- Inhibition (Cricetinae gen. sp. [31]): 86%
- Inhibition (Cricetinae gen. sp. [7]): 99%
- IC50 [32]: 500 nM
- ED50 (Cricetinae gen. sp. [8]): 30 µg
- inhibition (Pepsin A (Homo sapiens)): 0%
- Ki (Neutrophil elastase): 1700 nM
- Inhibition (Cricetinae gen. sp. [10]): 93%
- Inhibition (Cricetinae gen. sp. [11]): 70%
- Inhibition (Cricetinae gen. sp. [14]): 97%
- Inhibition (Homo sapiens [33]): 6%
